Reference: publication PMC9128166 (Cancer Science, 2022)
Several values for one entry are separate records, joined by “and”; a condition that tells them apart may be missing. Equal values may be shown once.

Experiments:
[1] = Treatment-emergent adverse events; assay type: in vivo, Japanese patients
[2] = tested on: relapsed or refractory marginal zone lymphoma; assay: Investigator-assessed response; assay type: in vivo, Japanese patients
How it was run: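 Investigator-assessed response by Lugano criteria in the full analysis set (all treated patients). Patients received 10 or 20 mg QD orally for 8 weeks, then the same dose QW. CT, FDG-PET or PET-CT was chosen by subtype, using the same technique as at screening. Scans ran every 8 weeks through week 24, every 12 weeks through week 96, then every 24 weeks until progression.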

[3] = Any TEAE, QD dosing period (n = 17)
[4] = Any TEAE, QW dosing period (n = 12)
[5] = Grade ≥3 TEAE, QD dosing period (n = 17)
[6] = Grade ≥3 TEAE, QW dosing period (n = 12)
[7] = two responders with MZL, individual values

Structure (SMILES): CCOc1c([C@H](C)n2nc(C)c3c(N)ncnc32)cc(Cl)c(F)c1[C@@H]1CNC(=O)C1 [parsaclisib]
- Serious TEAE of pyrexia ([1]; 2 patients): 11.8%
- rash (AESI), severity ([1]; 3 patients): 2 patients with grade 1 and 1 patient with grade 2
- nausea (TEAE) ([1]; 4 of 17 patients, total): 23.5%
- pyrexia (TEAE) ([1]; 4 of 17 patients, total): 23.5%
- Serious TEAEs ([1]; 5 patients): 29.4%
- TEAEs leading to dose reduction ([1]; 5 patients): 29.4%
- decreased neutrophil count leading to dose interruption ([1]; 5 patients): 29.4%
- constipation (TEAE) ([1]; 6 of 17 patients, total): 35.3%
- Adverse events of special interest ([1]; 7 patients): 41.2%
- TEAEs of grade 3 or higher ([1]; 11 patients): 64.7%
- Constipation [1, 3]: 4 (23.5) n (%)
- Cough [1, 3]: 2 (11.8) n (%)
- Cystitis [1, 3]: 1 (5.9) n (%)
- Diarrhea [1, 3]: 0 (0.0) n (%)
- Drug eruption [1, 3]: 3 (17.6) n (%)
- Dry eye [1, 3]: 0 (0.0) n (%)
- Dry skin [1, 3]: 2 (11.8) n (%)
- Fall [1, 3]: 2 (11.8) n (%)
- Gastritis [1, 3]: 2 (11.8) n (%)
- Headache [1, 3]: 2 (11.8) n (%)
- Hyperkalemia [1, 3]: 0 (0.0) n (%)
- Hypoalbuminemia [1, 3]: 2 (11.8) n (%)
- Insomnia [1, 3]: 0 (0.0) n (%)
- Myalgia [1, 3]: 1 (5.9) n (%)
- Nasopharyngitis [1, 3]: 0 (0.0) n (%)
- Nausea [1, 3]: 2 (11.8) n (%)
- Pyrexia [1, 3]: 3 (17.6) n (%)
- Rash [1, 3]: 1 (5.9) n (%)
- Stomatitis [1, 3]: 2 (11.8) n (%)
- Upper respiratory tract infection [1, 3]: 2 (11.8) n (%)
- Constipation [1, 4]: 2 (16.7) n (%)
- Cough [1, 4]: 0 (0.0) n (%)
- Cystitis [1, 4]: 1 (8.3) n (%)
- Diarrhea [1, 4]: 3 (25.0) n (%)
- Drug eruption [1, 4]: 0 (0.0) n (%)
- Dry eye [1, 4]: 2 (16.7) n (%)
- Dry skin [1, 4]: 0 (0.0) n (%)
- Fall [1, 4]: 0 (0.0) n (%)
- Gastritis [1, 4]: 0 (0.0) n (%)
- Headache [1, 4]: 1 (8.3) n (%)
- Hyperkalemia [1, 4]: 2 (16.7) n (%)
- Hypoalbuminemia [1, 4]: 0 (0.0) n (%)
- Insomnia [1, 4]: 3 (25.0) n (%)
- Myalgia [1, 4]: 1 (8.3) n (%)
- Nasopharyngitis [1, 4]: 3 (25.0) n (%)
- Nausea [1, 4]: 3 (25.0) n (%)
- Pyrexia [1, 4]: 1 (8.3) n (%)
- Rash [1, 4]: 2 (16.7) n (%)
- Stomatitis [1, 4]: 0 (0.0) n (%)
- Upper respiratory tract infection [1, 4]: 0 (0.0) n (%)
- Constipation ([1]; Any TEAE, Total (N = 17)): 6 (35.3) n (%)
- Cough ([1]; Any TEAE, Total (N = 17)): 2 (11.8) n (%)
- Cystitis ([1]; Any TEAE, Total (N = 17)): 2 (11.8) n (%)
- Diarrhea ([1]; Any TEAE, Total (N = 17)): 3 (17.6) n (%)
- Drug eruption ([1]; Any TEAE, Total (N = 17)): 3 (17.6) n (%)
- Dry eye ([1]; Any TEAE, Total (N = 17)): 2 (11.8) n (%)
- Dry skin ([1]; Any TEAE, Total (N = 17)): 2 (11.8) n (%)
- Fall ([1]; Any TEAE, Total (N = 17)): 2 (11.8) n (%)
- Gastritis ([1]; Any TEAE, Total (N = 17)): 2 (11.8) n (%)
- Headache ([1]; Any TEAE, Total (N = 17)): 3 (17.6) n (%)
- Hyperkalemia ([1]; Any TEAE, Total (N = 17)): 2 (11.8) n (%)
- Hypoalbuminemia ([1]; Any TEAE, Total (N = 17)): 2 (11.8) n (%)
- Insomnia ([1]; Any TEAE, Total (N = 17)): 3 (17.6) n (%)
- Myalgia ([1]; Any TEAE, Total (N = 17)): 2 (11.8) n (%)
- Nasopharyngitis ([1]; Any TEAE, Total (N = 17)): 3 (17.6) n (%)
- Nausea ([1]; Any TEAE, Total (N = 17)): 4 (23.5) n (%)
- Pyrexia ([1]; Any TEAE, Total (N = 17)): 4 (23.5) n (%)
- Rash ([1]; Any TEAE, Total (N = 17)): 3 (17.6) n (%)
- Stomatitis ([1]; Any TEAE, Total (N = 17)): 2 (11.8) n (%)
- Upper respiratory tract infection ([1]; Any TEAE, Total (N = 17)): 2 (11.8) n (%)
- Constipation [1, 5]: 0 (0.0) n (%)
- Cough [1, 5]: 0 (0.0) n (%)
- Cystitis [1, 5]: 0 (0.0) n (%)
- Diarrhea [1, 5]: 0 (0.0) n (%)
- Drug eruption [1, 5]: 0 (0.0) n (%)
- Dry eye [1, 5]: 0 (0.0) n (%)
- Dry skin [1, 5]: 0 (0.0) n (%)
- Fall [1, 5]: 0 (0.0) n (%)
- Gastritis [1, 5]: 0 (0.0) n (%)
- Headache [1, 5]: 0 (0.0) n (%)
- Hyperkalemia [1, 5]: 0 (0.0) n (%)
- Hypoalbuminemia [1, 5]: 1 (5.9) n (%)
- Insomnia [1, 5]: 0 (0.0) n (%)
- Myalgia [1, 5]: 0 (0.0) n (%)
- Nasopharyngitis [1, 5]: 0 (0.0) n (%)
- Nausea [1, 5]: 0 (0.0) n (%)
- Pyrexia [1, 5]: 0 (0.0) n (%)
- Rash [1, 5]: 0 (0.0) n (%)
- Stomatitis [1, 5]: 0 (0.0) n (%)
- Upper respiratory tract infection [1, 5]: 0 (0.0) n (%)
- Constipation [1, 6]: 0 (0.0) n (%)
- Cough [1, 6]: 0 (0.0) n (%)
- Cystitis [1, 6]: 0 (0.0) n (%)
- Diarrhea [1, 6]: 0 (0.0) n (%)
- Drug eruption [1, 6]: 0 (0.0) n (%)
- Dry eye [1, 6]: 0 (0.0) n (%)
- Dry skin [1, 6]: 0 (0.0) n (%)
- Fall [1, 6]: 0 (0.0) n (%)
- Gastritis [1, 6]: 0 (0.0) n (%)
- Headache [1, 6]: 0 (0.0) n (%)
- Hyperkalemia [1, 6]: 0 (0.0) n (%)
- Hypoalbuminemia [1, 6]: 0 (0.0) n (%)
- Insomnia [1, 6]: 0 (0.0) n (%)
- Myalgia [1, 6]: 0 (0.0) n (%)
- Nasopharyngitis [1, 6]: 0 (0.0) n (%)
- Nausea [1, 6]: 0 (0.0) n (%)
- Pyrexia [1, 6]: 0 (0.0) n (%)
- Rash [1, 6]: 0 (0.0) n (%)
- Stomatitis [1, 6]: 0 (0.0) n (%)
- Upper respiratory tract infection [1, 6]: 0 (0.0) n (%)
- Constipation ([1]; Grade ≥3 TEAE, Total (N = 17)): 0 (0.0) n (%)
- Cough ([1]; Grade ≥3 TEAE, Total (N = 17)): 0 (0.0) n (%)
- Cystitis ([1]; Grade ≥3 TEAE, Total (N = 17)): 0 (0.0) n (%)
- Diarrhea ([1]; Grade ≥3 TEAE, Total (N = 17)): 0 (0.0) n (%)
- Drug eruption ([1]; Grade ≥3 TEAE, Total (N = 17)): 0 (0.0) n (%)
- Dry eye ([1]; Grade ≥3 TEAE, Total (N = 17)): 0 (0.0) n (%)
- Dry skin ([1]; Grade ≥3 TEAE, Total (N = 17)): 0 (0.0) n (%)
- Fall ([1]; Grade ≥3 TEAE, Total (N = 17)): 0 (0.0) n (%)
- Gastritis ([1]; Grade ≥3 TEAE, Total (N = 17)): 0 (0.0) n (%)
- Headache ([1]; Grade ≥3 TEAE, Total (N = 17)): 0 (0.0) n (%)
- Hyperkalemia ([1]; Grade ≥3 TEAE, Total (N = 17)): 0 (0.0) n (%)
- Hypoalbuminemia ([1]; Grade ≥3 TEAE, Total (N = 17)): 1 (5.9) n (%)
- Insomnia ([1]; Grade ≥3 TEAE, Total (N = 17)): 0 (0.0) n (%)
- Myalgia ([1]; Grade ≥3 TEAE, Total (N = 17)): 0 (0.0) n (%)
- Nasopharyngitis ([1]; Grade ≥3 TEAE, Total (N = 17)): 0 (0.0) n (%)
- Nausea ([1]; Grade ≥3 TEAE, Total (N = 17)): 0 (0.0) n (%)
- Pyrexia ([1]; Grade ≥3 TEAE, Total (N = 17)): 0 (0.0) n (%)
- Rash ([1]; Grade ≥3 TEAE, Total (N = 17)): 0 (0.0) n (%)
- Stomatitis ([1]; Grade ≥3 TEAE, Total (N = 17)): 0 (0.0) n (%)
- Upper respiratory tract infection ([1]; Grade ≥3 TEAE, Total (N = 17)): 0 (0.0) n (%)
- patients with at least one TEAE ([1]; N = 17): all patients
- neutropenia leading to dose interruption ([1]; additional 2 patients): 11.8%
- serious TEAE of pancreatitis ([1]; dose interruption on both occurrences, responded to corticosteroid): One patient experienced a serious TEAE of pancreatitis (grade 2, study days 78 and 145)
- TEAEs leading to dose interruption ([1]; during QD dosing): 7 patients
- TEAEs leading to dose reduction ([1]; during QD dosing): 2 patients
- TEAEs leading to dose interruption ([1]; during QW dosing): 4 patients
- TEAEs leading to dose reduction ([1]; during QW dosing): 3 patients
- Varicella zoster infection (AESI) ([1]; grade 2 in severity, led to parsaclisib discontinuation): 1 patient
- TEAEs leading to parsaclisib dose reduction (terms) ([1]; human, in vivo, oral): febrile neutropenia (1 patient), drug eruption and neutropenia in a single patient during the QD period, pancreatitis and pancreatitis relapsing in a single patient, and diarrhea (1 patient) and exfoliative dermatitis (1 patient) during the QW period
- febrile neutropenia (AESI), occurrence and severity ([1]; human, in vivo, oral): Two patients experienced grade 3
- exfoliative dermatitis (AESI), occurrence and severity ([1]; human, in vivo, oral, 64 day): One patient experienced grade 1
- Nonhematologic grade 3 or higher TEAEs occurring in 1 patient each ([1]; in vivo): bile duct stenosis (secondary to pancreatitis), hypoalbuminemia, and lymphoma progression (metastases to meninges [lymphomatous meningitis])
- Other serious TEAEs experienced by 1 patient each ([1]; in vivo): diarrhea, enteritis infection, febrile neutropenia, metastases to meninges, and pancreatitis
- TEAEs with a fatal outcome ([1]; in vivo): no TEAEs with a fatal outcome
- diarrhea (AESI), longest time to resolution ([1]; individual patients): 14 days and 18 days and 67 days
- diarrhea (AESI), time to first onset ([1]; individual patients): 70 days and 108 days and 305 days
- febrile neutropenia (AESI), time to onset ([1]; individual patients): 28 days and 63 days
- febrile neutropenia (AESI), time to resolution ([1]; individual patients): 10 days and 2 days
- rash (AESI), longest time to resolution ([1]; individual patients): 5 days and 8 days and 23 days
- rash (AESI), time to onset of first occurrence ([1]; individual patients): 11 days and 50 days and 312 days
- Varicella zoster infection (AESI), onset ([1]; one patient): 33 days
- Varicella zoster infection (AESI), resolution ([1]; one patient): 21 days
- exfoliative dermatitis (AESI), onset ([1]; one patient): 64 days
- exfoliative dermatitis (AESI), resolution ([1]; one patient): 36 days
- diarrhea (AESI), severity ([1]; three patients, none led to discontinuation): 1 patient with grade 1 and 2 patients with grade 2
- BOR, CMR/CR ([2]; MZL (n = 2)): 0 (0.0) n (%)
- BOR, NMR/SD ([2]; MZL (n = 2)): 0 (0.0) n (%)
- BOR, PMD/PD ([2]; MZL (n = 2)): 0 (0.0) n (%)
- BOR, PMR/PR ([2]; MZL (n = 2)): 2 (100) n (%)
- Objective response ([2]; MZL (n = 2)): 2 (100.0) n (%)
- BOR, Not assessed ([2]; MZL (n = 2), no postbaseline response data available): 0 (0.0) n (%)
- ORR ([2]; MZL, 2 of 2 patients): 100%
- observed PFS [2, 7]: 16.7 months and 22.0 months
- observed response duration [2, 7]: 14.8 months and 16.8 months
